Assays:
[1] = target: T1, Pseudomonas aeruginosa lectin LecA (Pseudomonas aeruginosa, UniProt Q05097); assay: Electrochemical; settings: LecA sensor, n.b. = no binding; for K d from CV: cyclic voltammetry; for K d from DPV: differential pulse voltammetry
T1 sequence (Q05097 1-122): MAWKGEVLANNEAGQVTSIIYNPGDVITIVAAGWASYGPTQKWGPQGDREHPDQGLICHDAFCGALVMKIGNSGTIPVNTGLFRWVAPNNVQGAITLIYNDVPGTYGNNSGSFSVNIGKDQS
How it was run: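 P. aeruginosa LecA (commercial, ≥70%) coupled at 10 μM for 1 h to an EDC/NHS-activated MUA/DTT layer on a gold nanoparticle–graphene screen-printed electrode, then blocked 30 min with 1% BSA. Sugars titrated in 10 mM PBS with 1 mM CaCl2 and 1 mM MnCl2. Read in 25 mM [Fe(CN)6]3−/4− with 0.2 M KCl at 25 °C. CV: −0.2 to 0.8 V, 0.05 V s−1. DPV: −0.2 to 0.5 V. Reduction-peak Δip fitted to a one-site model.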

[2] = target: LecA; settings: n.b. = no binding, no reference given; cited from earlier work
[3] = target: ConA; settings: read-out: Reported Kd; cited from earlier work

Compound | K d from CV [1] | K d from DPV [1] | Reported Kd [2] | Kd [3] [µM]
OC[C@H]1OC(O)[C@@H](O)[C@@H](O)[C@@H]1O (some centres unmarked) [mannose (3), mannose] | n.b. | n.b. | n.b. | 57
mannan [mannan (4)] | n.b. | n.b. | n.b. | 3
